Columns and labels:
HCT-116 = assay: Antiproliferative activity against human HCT-116 cells assessed as inhibition of cell viability measured after 72 hrs by MTT assay; assay type: functional, cell-based; details: HCT-116, 72 h
How it was run: (§1)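 Cells kept at 37 °C, 5% CO₂ in RPMI 1640, L-15 or DMEM with 10% FBS and 1% penicillin-streptomycin. Plated at 2-4 × 10³ cells/well and dosed 24 h after plating. After 72 h exposure, MTT added for 2-4 h at 37 °C. Formazan dissolved in DMSO, absorbance read at 570 nm. IC50 is the mean of at least three independent experiments.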

SW-620 = assay: Antiproliferative activity against human SW-620 cells assessed as inhibition of cell viability measured after 72 hrs by MTT assay; assay type: functional, cell-based; details: SW-620, 72 h; how it was run: as §1
HT-29 = assay: Antiproliferative activity against human HT-29 cells assessed as inhibition of cell viability measured after 72 hrs by MTT assay; assay type: functional, cell-based; details: HT-29, 72 h; how it was run: as §1
HCT-15 = assay: Antiproliferative activity against human HCT-15 cells assessed as inhibition of cell viability measured after 72 hrs by MTT assay; assay type: functional, cell-based; details: HCT-15, 72 h; how it was run: as §1
DLD-1 = assay: Antiproliferative activity against human DLD-1 cells assessed as inhibition of cell viability measured after 72 hrs by MTT assay; assay type: functional, cell-based; details: DLD-1, 72 h; how it was run: as §1
[1] = Inhibition of dimerization of N-terminal His6-tagged human c-Myc bHLHZip domain (353 to 439 residues)/Max(151 residues) (unknown origin) expressed in Escherichia coli BL21DE3 measured after 1 hr by ELISA
How it was run: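 Myc bHLHZip (5.5 μg/well) was coated at 4 °C for 24 h in PBS pH 7.0 buffer (EDTA, KCl, MgCl2, glycerol, NP40, DTT), then blocked with 3% BSA for 2 h at 37 °C. Detection used rabbit anti-c-Myc, HRP anti-rabbit and TMB, read at 450 nm.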

Homo sapiens = species on record: Homo sapiens; assay: Inhibition of dimerization of N-terminal His6-tagged human c-Myc bHLHZip domain (353 to 439 residues)/Max(151 residues) (unknown origin) expressed in Escherichia coli BL21DE3 assessed as inhibition of c-Myc/Max/DNA complex formation at 20 uM preincubated with c-Myc/Max for 1.5 hrs followed by incubation with DNA oligo for 0.5 hrs by EMSA analysis relative to control; details: time 2.0 hrs
How it was run: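 Gel-shift used His-tagged Myc/Max complex (50 nM) with a biotinylated E-box duplex oligo (50 nM). Buffer was PBS pH 7.0 with 10 mM EDTA, 500 mM KCl, 30 mM MgCl2, 5% glycerol, 0.1% NP40, 1.5 mM DTT and 10% DMSO. Protein was preincubated with compound at 20 μM for 1.5 h at room temperature, then DNA was added for 0.5 h. Inhibition is relative to DMSO; three independent experiments.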

Structure (SMILES) | IC50 (HCT-116) | IC50 (SW-620) | IC50 (HT-29) | IC50 (HCT-15) | IC50 (DLD-1) | IC50 [1] | inhibition (Homo sapiens)
COc1cc(Oc2cccc(Nc3ccccc3)c2)cc(OC)c1CNCCc1ccc(Cl)cc1 | 5.4 µM | 10 µM | 2.82 µM | 3.76 µM | 3.4 µM | 92 µM | 43.7%
COc1cc(Oc2cccc(Nc3ccccc3)c2)cc(OC)c1CNCc1ccc2c(c1)OCO2 | > 20 µM | > 20 µM | 8.5 µM | 8.93 µM | 8.57 µM | 105 µM | 42.1%
COc1cc(Oc2cccc(Nc3ccccc3)c2)cc(OC)c1CNCCc1ccc(O)cc1 | 15.7 µM | 12.7 µM | 2.93 µM | 6.14 µM | 4.03 µM | 83 µM | 51.7%
COc1ccc(CCNCc2ccc(Oc3cccc(Nc4ccccc4)c3)cc2OC)cc1 | 2.67 µM | 7.84 µM | 3.97 µM | 1.02 µM | 4.06 µM | 102 µM | 42.1%
COc1cc(Oc2cccc(Nc3ccccc3)c2)cc(OC)c1CNCc1ccccc1 | 4.07 µM | 7.49 µM | 3.34 µM | 5.02 µM | 5.22 µM | 125 µM | 26.4%
COc1ccc(CCNCc2ccc(Oc3cccc(Nc4ccccc4)c3)c(OC)c2)cc1 | 3.11 µM | 11 µM | 2.75 µM | 3.35 µM | 5.92 µM | 107 µM | 42.3%
COc1cc(Oc2cccc(Nc3ccccc3)c2)cc(OC)c1CNCCc1ccc(F)cc1 | 3.19 µM | 8.95 µM | 2.52 µM | 2.34 µM | 2.87 µM | 95 µM | 40.5%
COc1cc(Oc2cccc(Nc3ccccc3)c2)cc(OC)c1CNC12CC3CC(CC(C3)C1)C2 | > 20 µM | > 20 µM | 3.53 µM | 6.51 µM | 7.37 µM | 147 µM | 12.6%
COc1cc(Oc2cccc(Nc3ccccc3)c2)cc(OC)c1CNC1CC1 | > 20 µM | > 20 µM | 12.3 µM | 6.14 µM | > 20 µM | > 150 µM | 1.7%
COc1ccc(CCCNCc2c(OC)cc(Oc3ccc(Nc4ccccc4)cc3)cc2OC)cc1 | 3.23 µM | 14.6 µM | 6.89 µM | 2.18 µM | 4.65 µM | 72 µM | 70.6%
COc1cccc(CCNCc2c(OC)cc(Oc3cccc(Nc4ccccc4)c3)cc2OC)c1 | 4.02 µM | 3.93 µM | 2.33 µM | 1.29 µM | 2.35 µM | 78 µM | 60.8%
COc1cc(Oc2cccc(Nc3ccccc3)c2)cc(OC)c1CNCc1ccc(Br)cc1 | 6.23 µM | 11.2 µM | 3.06 µM | 5.41 µM | 3.52 µM | 129 µM | 29.3%
COc1cc(Oc2cccc(Nc3ccccc3)c2)cc(OC)c1CNCc1ccc(O)cc1 | 3.36 µM | 7.94 µM | 2.18 µM | 3.43 µM | 2.69 µM | 123 µM | 31.8%
COc1cc(Oc2cccc(Nc3ccccc3)c2)cc(OC)c1CNCCNC(C)=O | 18.2 µM | 11.9 µM | 3.96 µM | 5.09 µM | 6.01 µM | > 150 µM | 10.2%
CCN1CCN(Cc2c(OC)cc(Oc3cccc(Nc4ccccc4)c3)cc2OC)CC1 | > 20 µM | > 20 µM | > 20 µM | 5.09 µM | > 20 µM | > 150 µM | 8.9%
COc1cc(Oc2cccc(Nc3ccccc3)c2)cc(OC)c1CN(CCO)CCO | > 20 µM | > 20 µM | > 20 µM | 8.97 µM | > 20 µM | > 150 µM | 6.1%

Structure (SMILES) | IC50 (HCT-116) | IC50 (SW-620) | IC50 (HT-29) | IC50 (HCT-15) | IC50 (DLD-1) | IC50 [1] | inhibition (Homo sapiens)
COc1cc(Oc2cccc(Nc3ccccc3)c2)cc(OC)c1CNC(C)C | > 20 µM | > 20 µM | > 20 µM | > 20 µM | > 20 µM | > 150 µM | –
COc1cc(Oc2cccc(Nc3ccccc3)c2)cc(OC)c1CN[C@H](C)c1ccccc1 | > 20 µM | 18.7 µM | 5.12 µM | 7.55 µM | 8.57 µM | 116 µM | 30.5%
COc1cc(Oc2cccc(Nc3ccccc3)c2)cc(OC)c1CN1CCN(CCO)CC1 | > 20 µM | > 20 µM | > 20 µM | 6.43 µM | > 20 µM | > 150 µM | –
COc1cc(Oc2cccc(Nc3ccccc3)c2)cc(OC)c1CNCCc1ccc(C)cc1 | 3.32 µM | 5.77 µM | 1.25 µM | 2.88 µM | 1.86 µM | 87 µM | 46.2%
COc1cc(Oc2cccc(Nc3ccccc3)c2)cc(OC)c1CNCc1ccc(F)cc1 | 4.22 µM | 6.77 µM | 2.75 µM | 3.64 µM | 2.65 µM | 137 µM | 21.2%
COc1cc(Oc2cccc(Nc3ccccc3)c2)cc(OC)c1CNCc1ccc(C)cc1 | 13.8 µM | 11.8 µM | 3.88 µM | 5.4 µM | 6.08 µM | 119 µM | 32.4%
COc1cc(Oc2cccc(Nc3ccccc3)c2)cc(OC)c1CNCc1ccc(Cl)cc1 | 3.31 µM | 6.34 µM | 3.35 µM | 4.85 µM | 3.74 µM | 123 µM | 25.7%
COc1ccc(CNCc2c(OC)cc(Oc3cccc(Nc4ccccc4)c3)cc2OC)cc1 | 2.62 µM | 6.97 µM | 1.89 µM | 2.65 µM | 1.91 µM | 86 µM | 48.7%
CNCc1c(OC)cc(Oc2cccc(Nc3ccccc3)c2)cc1OC | > 20 µM | 15 µM | 7.43 µM | 8.93 µM | 11.9 µM | > 150 µM | 2.5%
COc1ccc(CCNCc2c(OC)cc(Oc3cccc(Nc4ccccc4)c3)cc2OC)cc1 | 0.98 µM | 6.23 µM | 1.02 µM | 1.25 µM | 1.12 µM | 69 µM | 75.1%
COc1ccccc1CCNCc1c(OC)cc(Oc2cccc(Nc3ccccc3)c2)cc1OC | 3.4 µM | 3.65 µM | 2.12 µM | 1.19 µM | 2.32 µM | 72 µM | 67.4%
COc1cc(Oc2cccc(Nc3ccccc3)c2)cc(OC)c1CNCCc1ccccc1 | 13.6 µM | 11.6 µM | 6.06 µM | 6.14 µM | 6.77 µM | 96 µM | 45.1%
COc1ccc(CCCNCc2c(OC)cc(Oc3cccc(Nc4ccccc4)c3)cc2OC)cc1 | 2.85 µM | 6.4 µM | 3.32 µM | 0.73 µM | 2.54 µM | 147 µM | 63.4%
COc1cc(Oc2cccc(Nc3ccccc3)c2)cc(OC)c1CN(C)C | 12.9 µM | > 20 µM | > 20 µM | 15.6 µM | > 20 µM | > 150 µM | 3.2%
COc1ccc(CCNCc2ccc(Oc3cccc(Nc4ccccc4)c3)cc2)cc1 | 3.99 µM | 14.6 µM | 6.89 µM | 2.18 µM | 4.65 µM | 116 µM | 35.6%

— ChEMBL document CHEMBL4765310, “Discovery of 4-(3,5-dimethoxy-4-(((4-methoxyphenethyl)amino)methyl)phenoxy)-N-phenylaniline as a novel c-myc inhibitor against colorectal cancer in vitro and in vivo” (Eur J Med Chem, 2020)
